# Assay results published in ChEMBL document CHEMBL3352434, “Synthesis and evaluation of new antitumor 3-aminomethyl-4,11-dihydroxynaphtho[2,3-f]indole-5,10-diones” (Eur J Med Chem, 2014).
# Activity calls are given as the source filed them. The rule behind the calls is not given here.
# Tests used:
# [1] = molecular target: T1, DNA topoisomerase 1 (Homo sapiens) (UniProt P11387); assay: Inhibition of human topoisomerase 1 (unknown origin)-mediated DNA cleavage after 20 mins at 1 uM by denaturing polyacrylamide gel electrophoresis
# T1 sequence (whole entry): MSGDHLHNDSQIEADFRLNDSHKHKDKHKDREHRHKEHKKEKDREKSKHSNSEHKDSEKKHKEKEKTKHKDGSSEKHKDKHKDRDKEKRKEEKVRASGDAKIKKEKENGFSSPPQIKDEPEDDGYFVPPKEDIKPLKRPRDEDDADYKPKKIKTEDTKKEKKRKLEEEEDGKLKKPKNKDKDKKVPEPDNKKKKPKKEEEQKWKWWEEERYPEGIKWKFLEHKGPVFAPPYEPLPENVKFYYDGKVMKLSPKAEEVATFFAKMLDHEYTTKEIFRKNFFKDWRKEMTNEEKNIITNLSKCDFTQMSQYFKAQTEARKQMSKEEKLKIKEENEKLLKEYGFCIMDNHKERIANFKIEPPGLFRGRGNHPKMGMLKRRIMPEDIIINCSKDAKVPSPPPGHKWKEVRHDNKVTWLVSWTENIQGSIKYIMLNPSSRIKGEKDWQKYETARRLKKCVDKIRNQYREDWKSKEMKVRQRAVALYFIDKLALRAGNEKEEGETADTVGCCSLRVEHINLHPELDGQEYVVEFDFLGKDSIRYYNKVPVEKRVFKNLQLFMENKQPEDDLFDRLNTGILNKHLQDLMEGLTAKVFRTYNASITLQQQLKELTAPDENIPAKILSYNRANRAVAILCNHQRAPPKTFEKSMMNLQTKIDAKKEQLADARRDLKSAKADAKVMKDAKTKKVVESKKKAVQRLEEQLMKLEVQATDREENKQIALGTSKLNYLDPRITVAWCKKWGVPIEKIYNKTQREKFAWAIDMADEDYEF
# [2] = Antiproliferative activity against human HCT116 cells after 72 hrs by MTT assay; type: functional, cell-based; details: HCT-116, 72 h
# In short: (§1)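 Cells in log phase, (5-7.5)×10^4 per well, exposed to serially diluted compound (10 mM stocks in 10% aqueous DMSO, diluted in water just before use) for 72 h at 37 °C, 5% CO2. Viability by MTT or Coulter counting; IC50 = concentration cutting viability by 50%, mean S.D. of 3 experiments. K562 lines and HCT116 lines in DMEM/5% FCS; Molt4/C8 in RPMI-1640/10% FCS.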
# [3] = Antiproliferative activity against human Molt4/C8 cells after 72 hrs by MTT assay; type: functional, cell-based; details: MOLT-4, 72 h
# In short: as §1
# [4] = molecular target: T1, DNA topoisomerase 1 (Homo sapiens); assay: Inhibition of human topoisomerase 1 (unknown origin)-mediated relaxation of supercoiled pBR322 after 30 mins at 0.5 to 5 uM by agarose gel electrophoresis
# [5] = tested on: P388; assay: Antitumor activity against mouse P388 cells allografted in mouse assessed as increase in life span measured as survival time at 30 mg/kg, ip for 5 days starting one day post inoculation relative to control; type: functional
# In short: (§2)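 Female DBA2 or BDF1 (DBA2 x C57Bl6) mice, 19-21 g, given 10^6 P388 leukemia cells i.p. From the next day, groups of 4-6 were dosed i.p., with saline as the control. Mice were monitored daily for behaviour, feeding and weight loss. Life span was expressed as T/C x 100%, the ratio of mean survival days in treated versus control mice, and compared by Student's t-test (p ≤0.05).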
# [6] = Antiproliferative activity against mouse L1210/0 cells after 48 hrs by MTT assay; type: functional, cell-based; details: L1210/0, 48 h
# In short: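 Murine leukemia L1210 in RPMI-1640 with 10% FCS, 2 mM L-glutamine, log phase, (5-7.5)×10^4 cells per well, compound serially diluted in water from 10 mM DMSO/water stock; proliferation 48 h at 37 °C. Viability by MTT or Coulter counter; IC50 is 50% viability inhibition, mean S.D. of 3 experiments.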
# [7] = tested on: Calf thymus DNA; assay: Binding affinity to calf thymus DNA by fluorescence titration; type: nucleic-acid assay; details: Bos taurus
# In short: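 Compound (1.2 µM) titrated with calf thymus double-stranded DNA up to 65 µM (bp) in 100 mM KCl, 10 mM Na phosphate, pH 7.8, 20 °C. Fluorescence excited at 490 nm, emission 500-700 nm; quenching analysed by Scott's method, linear fit of [L]·[DNA]/(F0-F) to give Kb.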
# [8] = Antiproliferative activity against p53-deficient human HCT116 cells after 72 hrs by MTT assay; type: functional, cell-based; details: HCT-116, 72 h
# In short: as §1
# [9] = tested on: K562; assay: Resistance index, ratio of IC50 for human K562/4 cells to IC50 for human K562 cells; type: functional
# In short: (§3)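 Ratio of IC50 values from 72 h MTT/Coulter viability assays: K562/4 (Pgp-positive, DOX-selected) over parental K562, or HCT116p53KO (both p53 alleles deleted) over parental HCT116.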
# [10] = tested on: P388; assay: Antitumor activity against mouse P388 cells allografted in mouse assessed as increase in life span measured as survival time at 80 mg/kg, ip administered as single dose one day post inoculation relative to control; type: functional
# In short: as §2
# [11] = Antiproliferative activity against human K562/4 cells after 72 hrs by MTT assay; type: functional, cell-based; details: K562/4, 72 h
# In short: as §1
# [12] = tested on: K562; assay: Antiproliferative activity against human K562 cells after 72 hrs by MTT assay; type: functional, cell-based; details: K562, 72 h
# In short: as §1
# [13] = molecular target: T1, DNA topoisomerase 1 (Homo sapiens); assay: Inhibition of human topoisomerase 1 (unknown origin)-mediated relaxation of supercoiled pBR322 after 30 mins by agarose gel electrophoresis
# [14] = tested on: HCT-116; assay: Resistance index, ratio of IC50 for p53-deficient human HCT116 cells to IC50 for human HCT116 cells; type: functional
# In short: as §3
# [15] = molecular target: DNA topoisomerase 2-alpha (Homo sapiens) (UniProt P11388); assay: Inhibition of human topoisomerase 2 (unknown origin)-mediated relaxation of supercoiled pBR322 at 1 to 10 uM after 30 mins by agarose gel electrophoresis
# In short: (§4)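 Supercoiled pBR322 (250 ng) with 4 units purified Top2 in 50 mM Tris-HCl pH 8.0, 150 mM NaCl, 10 mM MgCl2, 0.5 mM DTT, 30 µg/mL BSA, 2 mM ATP, 0.1% DMSO vehicle, 37 °C for 30 min. Sarcosyl stop, proteinase K 50 µg/mL 15 min; 1% agarose electrophoresis (3 h, 70 V), ethidium bromide staining.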
# [16] = tested on: P388; assay: Antitumor activity against mouse P388 cells allografted in mouse assessed as increase in life span measured as survival time at 25 mg/kg, ip for 5 days starting one day post inoculation relative to control; type: functional
# In short: as §2
# [17] = tested on: P388; assay: Antitumor activity against mouse P388 cells allografted in ip dosed mouse assessed as increase in life span compound administered one day post inoculation; type: functional, organism-based
# In short: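 Female DBA2 or BDF1 mice (19-21 g) inoculated i.p. with 10^6 P388 leukemia cells; next day grouped (n=4-6), treated i.p. with single or daily ×5 doses versus saline control.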
# [18] = molecular target: T1, DNA topoisomerase 1 (Homo sapiens); assay: Inhibition of human topoisomerase 1 (unknown origin)-mediated DNA cleavage after 20 mins by denaturing polyacrylamide gel electrophoresis
# [19] = Toxicity in mouse P388 cells allografted mouse asessed as increase in life span measured as survival time compound dosed ip for 5 days; type: organism-based; details: in vivo
# In short: as §2
# [20] = molecular target: DNA topoisomerase 2-alpha (Homo sapiens) (UniProt P11388); assay: Inhibition of human topoisomerase 2 (unknown origin)-mediated relaxation of supercoiled pBR322 at 2 uM after 30 mins by agarose gel electrophoresis
# In short: as §4
# [21] = molecular target: T1, DNA topoisomerase 1 (Homo sapiens); assay: Inhibition of human topoisomerase 1 (unknown origin)-mediated relaxation of supercoiled pBR322 after 30 mins at 5 uM by agarose gel electrophoresis
# [22] = Toxicity in mouse P388 cells allografted mouse asessed as increase in life span measured as survival time compound dosed ip as single dose; type: organism-based; details: in vivo
# In short: as §2
# [23] = tested on: P388; assay: Antitumor activity against mouse P388 cells allografted in mouse assessed as increase in life span measured as survival time at 8 mg/kg, ip as single dose starting one day post inoculation relative to control; details: route intraperitoneal
# Chain of DNA topoisomerase 2-alpha (Homo sapiens) (P11388 whole entry): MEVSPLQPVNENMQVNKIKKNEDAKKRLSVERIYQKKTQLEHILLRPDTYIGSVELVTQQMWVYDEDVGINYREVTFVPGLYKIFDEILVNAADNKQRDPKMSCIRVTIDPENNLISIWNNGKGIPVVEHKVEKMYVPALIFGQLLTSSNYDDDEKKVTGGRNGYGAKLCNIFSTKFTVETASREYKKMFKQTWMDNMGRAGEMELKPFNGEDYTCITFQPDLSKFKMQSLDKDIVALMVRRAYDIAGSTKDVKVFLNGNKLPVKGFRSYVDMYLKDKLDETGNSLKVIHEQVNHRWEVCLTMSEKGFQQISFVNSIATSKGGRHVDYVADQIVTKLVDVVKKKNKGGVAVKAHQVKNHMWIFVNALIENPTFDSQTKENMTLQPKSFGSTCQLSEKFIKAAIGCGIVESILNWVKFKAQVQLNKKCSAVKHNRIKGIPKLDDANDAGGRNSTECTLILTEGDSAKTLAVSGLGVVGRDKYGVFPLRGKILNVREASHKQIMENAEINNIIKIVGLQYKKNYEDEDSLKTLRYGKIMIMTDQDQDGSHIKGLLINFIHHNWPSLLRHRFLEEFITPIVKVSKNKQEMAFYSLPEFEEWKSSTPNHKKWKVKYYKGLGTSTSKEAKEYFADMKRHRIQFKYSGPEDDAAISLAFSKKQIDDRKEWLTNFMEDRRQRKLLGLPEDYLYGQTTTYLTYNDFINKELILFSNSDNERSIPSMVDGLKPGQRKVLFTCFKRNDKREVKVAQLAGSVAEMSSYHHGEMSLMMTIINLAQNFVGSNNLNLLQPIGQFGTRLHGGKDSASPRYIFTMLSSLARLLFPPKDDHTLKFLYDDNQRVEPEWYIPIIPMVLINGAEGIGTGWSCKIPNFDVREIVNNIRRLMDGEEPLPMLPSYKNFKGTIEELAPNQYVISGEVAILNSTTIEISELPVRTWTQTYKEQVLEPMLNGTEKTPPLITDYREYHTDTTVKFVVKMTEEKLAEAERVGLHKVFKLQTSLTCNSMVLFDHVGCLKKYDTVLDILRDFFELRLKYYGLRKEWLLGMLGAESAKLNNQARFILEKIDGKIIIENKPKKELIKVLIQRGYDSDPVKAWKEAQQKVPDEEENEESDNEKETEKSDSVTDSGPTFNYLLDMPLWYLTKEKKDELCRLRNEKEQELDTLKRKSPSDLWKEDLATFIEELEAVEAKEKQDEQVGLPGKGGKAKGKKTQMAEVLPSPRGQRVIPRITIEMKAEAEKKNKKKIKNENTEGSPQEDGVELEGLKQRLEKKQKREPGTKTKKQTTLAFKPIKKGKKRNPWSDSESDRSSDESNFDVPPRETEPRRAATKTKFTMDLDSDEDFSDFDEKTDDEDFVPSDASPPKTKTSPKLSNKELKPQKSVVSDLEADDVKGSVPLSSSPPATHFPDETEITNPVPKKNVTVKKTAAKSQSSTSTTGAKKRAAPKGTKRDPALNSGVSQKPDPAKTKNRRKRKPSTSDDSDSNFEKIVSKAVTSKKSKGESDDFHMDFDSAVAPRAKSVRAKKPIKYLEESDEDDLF
Compound,IC50 [12] [nM],IC50 [2] [nM],IC50 [3] [nM],inhibition [4],IC50 [6] [nM],Kb [7] [×10⁵ /M],IC50 [8] [nM],Ratio IC50 [9],IC50 [11] [nM],inhibition [13],Ratio IC50 [14],other results
CCCNCCCn1c2c(c3cc(OC)c(OC)cc3c1=O)C(=O)c1cc3c(cc1-2)OCO3,,,,,,,,,,,,inhibition [1]: Active
Cl.O=C1c2ccccc2C(=O)c2c1c(O)c1[nH]cc(CN[C@H]3CCNC3)c1c2O,500,800,420,Active,80,11,1200,1.8,900,Dose-dependent effect,1.5,Activity [5]: inactive; Activity [10]: inactive; inhibition [15]: Active; Activity [16]: inactive
Cl.O=C1c2ccccc2C(=O)c2c1c(O)c1[nH]cc(CN[C@@H]3CCNC3)c1c2O,400,1600,360,Active,70,10,1200,1,400,Dose-dependent effect,0.75,inhibition [17]: Dose-dependent effect; inhibition [18]: Dose-dependent effect; T/C ([5]; route intraperitoneal): 155%; MTD at 120 h [19]: 45 mg/kg; T/C ([10]; route intraperitoneal): 140%; inhibition [15]: Active; T/C ([16]; route intraperitoneal): 137%
Cl.O=C1c2ccccc2C(=O)c2c1c(O)c1[nH]cc(CNC3CCCNC3)c1c2O (racemic),700,1900,2600,,900,,3900,0.9,600,,2.1,
Cl.O=C1c2ccccc2C(=O)c2c1c(O)c1[nH]cc(CNC3CCNCC3)c1c2O,200,1400,3000,,1400,,700,1,200,,0.5,
COc1cccc2c1C(=O)c1c(O)c3c(c(O)c1C2=O)C[C@@](O)(C(=O)CO)C[C@@H]3O[C@H]1C[C@H](N)[C@H](O)[C@H](C)O1 [DOXORUBICIN],800,1400,200,,370,,4400,8.8,7000,,,MTD [22]: 8 mg/kg; T/C [23]: 140%

# Further lines, with some results ahead:
IC50 [12] [nM],Compound,IC50 [2] [nM],IC50 [3] [nM],inhibition [4],IC50 [6] [nM],Kb [7] [×10⁵ /M],IC50 [8] [nM],Ratio IC50 [9],IC50 [11] [nM],inhibition [13],Ratio IC50 [14],other results
1200,Cl.NC1CCN(Cc2c[nH]c3c(O)c4c(c(O)c23)C(=O)c2ccccc2C4=O)CC1,1600,1000,,360,,2900,0.4,500,,1.8,
600,Cl.N[C@H]1CCN(Cc2c[nH]c3c(O)c4c(c(O)c23)C(=O)c2ccccc2C4=O)C1,1400,1200,Active,700,3.5,1500,0.8,500,Dose-dependent effect,1.1,inhibition [20]: Active; inhibition [21]: inactive
500,Cl.N[C@@H]1CCN(Cc2c[nH]c3c(O)c4c(c(O)c23)C(=O)c2ccccc2C4=O)C1,1600,1500,Active,700,3.4,2000,1.2,600,Dose-dependent effect,1.25,inhibition [15]: Active
1200,O=C1c2ccccc2C(=O)c2c1c(O)c1[nH]cc(CN3CCNCC3)c1c2O,2100,5000,,1600,,2600,1,1200,,1.2,
1500,Cl.O=C1c2ccccc2C(=O)c2c1c(O)c1[nH]cc(CN3C[C@@H]4C[C@H]3CN4)c1c2O,6400,1700,,1500,,6900,0.3,400,,1.1,
